Measured values: PubChem BioAssay AID1753 (Vanderbilt High Throughput Screening Facility, 2009)
Records with an inconclusive call do not appear. The source made the active and inactive calls.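 How the source made its calls: active means a converged dose-response curve, firm or less certain, in at least 2 of 3 replicates; inactive means the rest, inconclusive results apart.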

What follows are molecules tested on native HEK293 thallium flux, FluoZin2 fluorescence, ouabain (assay: native HEK thallium flux modulation with ouabain, dose response, counter-screen for KCC2 modulator project, HEK cells, counterscreen (AID 1753)).
Procedure, shortened: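 Assay system: native untransfected HEK cells, thallium flux counterscreen with ouabain. Buffer or medium: HBSS, 20 mM HEPES, 0.2 mM ouabain. Also added: thallium stimulus. Compound dosing: 11-point threefold dilution series, top dose 30 µM. Timing: 10–20 s post-thallium window. Detection: kinetic FluoZin2 fluorescence (dye loaded at 0.5 µM), 1 Hz reads. Repeats: three replicates, fitted individually.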
For `O=C(NC(=S)Nc1cccc2cccnc12)c1cccs1`, the EC50 was 114 nM (inactive). `CCOc1cccc(C(=O)NC(=S)Nc2cccc(C)c2)c1` showed an EC50 of 7280 nM. For `Cc1onc(-c2ccccc2Cl)c1C(=O)NC(=S)Nc1ccc(C(C)C)cc1`, the EC50 was 178 nM. `COc1ccc(-c2nnc(-c3ccc(OCC(C)C)cc3)o2)cc1` was tested, and the EC50 was 777 nM (inactive). For `CC(C)c1ccc(OCC(=O)NNC(=O)c2cnccn2)cc1`, the EC50 was 12200 nM (inactive). For `NC(=S)N=Nc1c(O)n(Cc2ccccc2)c2ccccc12`, the EC50 was 124 nM (inactive). With `CCCC(=O)OCC[N+](C)(C)C` the EC50 was 8.1 nM (inactive). With `Cn1nnnc1SCCNCc1ccncc1` the EC50 was 21 nM (inactive). With `CCOc1[nH]n(-c2ccccc2)c(=O)c1C=Nc1ccc(F)cc1F` the EC50 was 1430 nM. `COc1ccc(N2C(=S)N=C(Nc3cccc(C)c3)C23CCCCC3)cc1` showed an EC50 of 1920 nM. Work on `COc1ccc(Cn2c(=S)[nH]c3ccccc32)cc1` yielded an EC50 of 436 nM. With `Cc1ccc(-c2n[nH]c(=S)n2/N=C/C=C\c2ccccc2[N+](=O)[O-])cc1` the EC50 was 1470 nM. For `NC(=S)N=Nc1c(O)n(Cc2ccc(F)cc2)c2ccccc12`, the EC50 was 2250 nM. With `O=C(NC(=S)Nc1ccc2c(c1)OCO2)c1ccc(Cl)cc1` the EC50 was 75.7 nM (inactive). `CC(=O)c1cccc(NC(=S)NC(=O)c2ccc(C)cc2)c1` showed an EC50 of 888 nM. For `COC(=O)c1sccc1NC(=S)OC`, the EC50 was 1800 nM. In the case of `COC(=O)[C@@H](NC(=O)O[C@@H]1C(=O)c2ccc(OC)cc2O[C@H]1c1cccc(C(F)(F)F)c1)C(C)C`, the EC50 is reported as 1680 nM. `Cc1nn(-c2ccccc2)c2sc(C(=O)N(Cc3ccco3)C(C)C(=O)NC(C)(C)C)cc12` (stereo not drawn) was tested, and the EC50 was 10400 nM (inactive).
